From ChEMBL document CHEMBL1148020, “Synthesis and glycogen phosphorylase inhibitor activity of 2,3-dihydrobenzo[1,4]dioxin derivatives” (Bioorg Med Chem, 2007)

Experiments:
[1] = Inhibition of glycogen phosphorylase; design: species or system Homo sapiens
In short: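 Activity measured in the glycogen-synthesis direction at 30 °C with 1% glycogen, with or without glucose-1-phosphate substrate. Buffer was 50 mM triethanolamine/HCl pH 6.8 with 100 mM KCl, 1 mM dithiothreitol and 1 mM EDTA. Muscle or liver phosphorylase a was run without AMP. Phosphorylase b was run with AMP: 1 mM for muscle, 2 mM for liver. Kinetic analysis followed the authors' earlier protocol.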

[2] = target: T1, Glycogen phosphorylase, liver form (Homo sapiens) (UniProt P06737); experiment: Inhibition of liver glycogen phosphorylase B at 625 uM
T1 sequence (whole entry): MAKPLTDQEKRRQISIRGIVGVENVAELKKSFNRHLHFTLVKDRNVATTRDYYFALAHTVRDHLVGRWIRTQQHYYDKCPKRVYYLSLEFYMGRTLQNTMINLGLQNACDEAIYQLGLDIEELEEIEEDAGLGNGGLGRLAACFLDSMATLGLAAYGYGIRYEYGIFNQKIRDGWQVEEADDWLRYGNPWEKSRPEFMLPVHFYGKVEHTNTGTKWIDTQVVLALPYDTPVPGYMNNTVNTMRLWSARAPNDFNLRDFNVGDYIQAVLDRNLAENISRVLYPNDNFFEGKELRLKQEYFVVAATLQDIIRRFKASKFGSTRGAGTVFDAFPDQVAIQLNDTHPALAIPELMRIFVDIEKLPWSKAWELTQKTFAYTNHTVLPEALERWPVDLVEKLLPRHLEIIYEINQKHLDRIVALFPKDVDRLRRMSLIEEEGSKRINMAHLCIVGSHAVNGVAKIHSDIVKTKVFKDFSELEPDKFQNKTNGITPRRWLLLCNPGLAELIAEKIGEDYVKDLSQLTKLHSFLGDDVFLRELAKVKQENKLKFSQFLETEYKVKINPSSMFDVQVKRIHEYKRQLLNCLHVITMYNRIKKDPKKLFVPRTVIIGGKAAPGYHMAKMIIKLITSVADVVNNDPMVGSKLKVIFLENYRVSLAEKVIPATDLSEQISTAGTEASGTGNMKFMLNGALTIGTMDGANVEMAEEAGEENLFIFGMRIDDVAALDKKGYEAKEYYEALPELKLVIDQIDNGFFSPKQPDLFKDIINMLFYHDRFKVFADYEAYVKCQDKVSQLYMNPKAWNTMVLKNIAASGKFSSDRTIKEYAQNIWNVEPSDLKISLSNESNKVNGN

Homo sapiens [3] = species on record: Homo sapiens; experiment: Inhibition of glycogen phosphorylase A at 625 uM
Homo sapiens [4] = species on record: Homo sapiens; experiment: Inhibition of glycogen phosphorylase at 625 uM

Which IC50 [1] does the source give for `O=C1NC(=O)C(Cc2ccc(OCC3COc4cc5c(cc4O3)OCO5)cc2)S1` (configuration not stated) here?
Its IC50 is 7 mM.

For `O=C1N=C(O)S/C1=C\c1ccc(OCC2COc3ccccc3O2)cc1` (configuration not stated), which inhibition [2] is on record?
The inhibition was 20%.

And the inhibition (Homo sapiens [3])?
The inhibition was 20%.

And the inhibition (Homo sapiens [4])?
Its inhibition is 20%.

For `O=C1NC(=O)C(Cc2ccc(OCC3COc4ccccc4O3)cc2)S1` (configuration not stated), which inhibition [2] is on record?
Its inhibition is 20%.

What about the inhibition (Homo sapiens [3]) of the same compound?
The inhibition was 20%.

What about the inhibition (Homo sapiens [4]) of the same compound?
Its inhibition is 20%.
